{"data": "Experimental data pooled from the literature", "NUDT1": "Oxidized purine nucleoside triphosphate hydrolase (NUDT1, Homo sapiens, UniProt P36639)", "HDAC4": "Histone deacetylase 4 (HDAC4, Homo sapiens, UniProt P56524)", "PI4KB": "Phosphatidylinositol 4-kinase beta (PI4KB, Homo sapiens, UniProt Q9UBF8)", "CA4": "Carbonic anhydrase 4 (CA4, Homo sapiens, UniProt P22748)", "Grm7": "Metabotropic glutamate receptor 7 (Grm7, Rattus norvegicus, UniProt P35400)", "SPHK2": "Sphingosine kinase 2 (SPHK2, Homo sapiens, UniProt Q9NRA0)", "cah": "cah (Neisseria gonorrhoeae, UniProt Q50940)", "note": "Protocols differ between the studies behind these lines."}
{"SMILES": "O=C(Nc1ccc(CN2CCOCC2)c(C(F)(F)F)c1)c1ccc(C#Cc2cccc3cnccc23)cn1", "target": "NUDT1", "test": "enzyme activity, activator", "measurement": "AC50", "result": "5500 nM"}
{"SMILES": "CCCN(CCCCOCCOCCOCCOCCOCC(=O)N[C@@H](C(=O)N1C[C@@H](O)C[C@@H]1C(=O)NCc1ccc(-c2scnc2C)cc1)C(C)(C)C)C[C@@H](C)NC(=O)c1ccc(-c2noc(C(F)(F)F)n2)cc1", "target": "HDAC4", "test": "protein level, degrader", "measurement": "DC50", "result": "> 10000 nM"}
{"SMILES": "CCC(=O)N1CCC(C(=O)NCC(=O)N2CCN(c3nc(-c4cnc(N)nc4C(F)F)nc(N4CCOCC4)n3)CC2)CC1", "target": "PI4KB", "test": "binding, competition with immobilised ligand", "measurement": "Kd", "result": "> 30000 nM"}
{"SMILES": "CCOC(=O)[C@](CC)(CCCS(=O)(=O)CCOCCOCCNC(=O)OC(C)(C)C)NC(=O)c1ccc(C2CC2)c(Cc2ccc(F)cc2)n1", "target": "Cannabinoid receptor 2 (Cnr2, Mus musculus, UniProt P47936)", "test": "ligand displacement, radioligand", "conditions": "cell membranes", "measurement": "Ki", "result": "100 nM"}
{"SMILES": "FC(F)(F)c1ccc(C(c2c[nH]c3ccccc23)c2c[nH]c3ccccc23)cc1", "target": "Nuclear receptor subfamily 4immunitygroup A member 1 (NR4A1, Homo sapiens, UniProt P22736)", "test": "binding, SPR", "measurement": "Kd", "result": "3000 nM"}
{"SMILES": "NS(=O)(=O)c1ccc(C(=O)CSCc2ccccc2)cc1", "target": "CA4", "test": "thermal stability, DSF", "conditions": "pH 7", "measurement": "Kd", "result": "16 nM"}
{"SMILES": "CCCN1CCN(c2ccc(-c3cncc(Cl)c3N3CCC4(CCNC4=O)CC3)cc2)CC1", "target": "NUDT1", "test": "cell-free assay", "conditions": "lysate", "measurement": "Kd", "result": "2330 nM"}
{"SMILES": "Cc1nc(NC(=O)N2CCC[C@H]2C(N)=O)sc1-c1ccnc(C(C)(C)C(F)(F)F)c1", "target": "PI4KB", "test": "binding, competition with immobilised ligand", "measurement": "Kd", "result": "82 nM"}
{"SMILES": "NS(=O)(=O)c1cc(C2(O)CSC3=NCCN32)ccc1Cl (centres unmarked)", "target": "CA4", "test": "thermal stability, DSF", "conditions": "pH 7", "measurement": "Kd", "result": "40 nM"}
{"SMILES": "N[C@@H](CCC(=O)O)C(=O)O", "target": "Grm7", "test": "ion flux, agonist", "measurement": "EC50", "result": "260000 nM"}
{"SMILES": "CCC(=O)N1CCC(C(=O)N(C)CC(=O)N2CCN(c3nc(-c4cnc(N)nc4C(F)F)nc(N4CCOCC4)n3)CC2)CC1", "target": "PI4KB", "test": "binding, competition with immobilised ligand", "measurement": "Kd", "result": "> 30000 nM"}
{"SMILES": "CCCc1ccc(CCc2ccc(-c3noc([C@@H]4CCCN4C(=N)N)n3)cc2C(F)(F)F)cc1", "target": "SPHK2", "test": "enzyme activity, inhibitor", "measurement": "Ki", "result": "132 nM"}
{"SMILES": "Cc1cnc(-c2ccc(-c3ccc(NC(=O)Nc4c(F)cc(F)cc4F)cc3F)c3c2C(=O)NC3)[nH]1", "target": "Tyrosine-protein kinase Blk (BLK, Homo sapiens, UniProt P51451)", "test": "binding, competition with immobilised ligand", "measurement": "Kd", "result": "2.2 nM"}
{"SMILES": "NS(=O)(=O)c1nnc(NC(=O)C2CC2)s1", "target": "cah", "test": "enzyme activity, inhibitor", "measurement": "Ki", "result": "15.2 nM"}
{"SMILES": "Nc1ncnc2c1ncn2[C@@H]1O[C@H](COP(=O)(O)OP(=O)(O)OP(=O)(O)O)[C@@H](O)[C@H]1O", "target": "P2X purinoceptor 1 (P2RX1, Homo sapiens, UniProt P51575)", "test": "ion current, agonist, two-electrode voltage clamp", "conditions": "oocytes", "measurement": "EC50", "result": "~900 nM"}
{"SMILES": "NS(=O)(=O)c1nnc(NC(=O)C2CCCC2)s1", "target": "cah", "test": "enzyme activity, inhibitor", "measurement": "Ki", "result": "14.1 nM"}
{"SMILES": "COC(=O)c1ccc(-n2c(C)cc(C(=O)CSc3ccc(NC(C)=O)cc3)c2C)cc1", "target": "Grm7", "test": "calcium signal, positive allosteric modulator", "measurement": "EC50", "result": "1580 nM"}
{"SMILES": "CC[C@H](NC(=O)[C@H](CS(=O)(=O)CC1CC1)N[C@@H](c1ccc(F)cc1)C(F)(F)F)C(=O)C(=O)NC1CC1", "target": "Cathepsin S (Rattus norvegicus, UniProt Q02765)", "test": "enzyme activity, inhibitor", "measurement": "Ki", "result": "0.77 nM"}
{"SMILES": "NS(=O)(=O)c1nnc(NC(=O)CC2CCCC2)s1", "target": "cah", "test": "enzyme activity, inhibitor", "measurement": "Ki", "result": "34.6 nM"}
{"SMILES": "CCCN(CCCCOCCOCCOCCOCC(=O)N[C@H](C(=O)N1C[C@H](O)C[C@H]1C(=O)NCc1ccc(-c2scnc2C)cc1)C(C)(C)C)C[C@@H](C)NC(=O)c1ccc(-c2noc(C(F)(F)F)n2)cc1", "target": "HDAC4", "test": "protein level, degrader", "measurement": "DC50", "result": "4 nM"}
{"SMILES": "C[C@H]1CN(C2COC2)CCN1c1ccc(Nc2cc(-c3ccnc(N4CCn5c(cc6c5CC(C)(C)C6)C4=O)c3CO)cn(C)c2=O)nc1", "target": "Solute carrier organic anion transporter family member 1B3 (SLCO1B3, Homo sapiens, UniProt Q9NPD5)", "test": "transporter uptake, inhibitor", "system": "HEK293", "measurement": "Ki", "result": "704 nM"}
{"SMILES": "NS(=O)(=O)c1nnc(NC(=O)CC2CC2)s1", "target": "cah", "test": "enzyme activity, inhibitor", "measurement": "Ki", "result": "29.3 nM"}
{"SMILES": "[H]/N=C(\\N)N1CCC[C@H]1c1nc(-c2ccc(OCC=Cc3ccc(C(F)(F)F)cc3)c(C(F)(F)F)c2)no1", "target": "SPHK2", "test": "enzyme activity, inhibitor", "measurement": "Ki", "result": "105 nM"}
